From ChEMBL document CHEMBL1782010, “Synthesis and evaluation of quinoxaline derivatives as potential influenza NS1A protein inhibitors” (Bioorg Med Chem Lett, 2011)
Calls of active or inactive are those of the source. No cut-off for these calls is given here.

Key:
[1] = system: Nucleic Acid; test: Binding affinity to double strand RNA assessed as denaturation of double strand RNA to single strand RNA at 50 uM after 1 hr by fluorescence polarization assay; format: nucleic-acid assay
In short: (§1)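 Counter-screen of FAM-dsRNA alone, with no NS1A target, by an analogous fluorescence polarization assay at 50 μM compound. Reported as % intercalation: a positive sign means intercalation into the dsRNA, a negative sign means denaturation of the dsRNA to single strands. Duplicates averaged.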

[2] = system: Influenza A virus (A/udorn/1972(H3N2)); test: Inhibition of Influenza A/Udorn/72/H3N2 full length GST-tagged NS1A/FAM-double strand RNA-interaction at 50 uM after 1 hr by fluorescence polarization assay
In short: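 Fluorescence polarization: carboxyfluorescein-labelled dsRNA (FAM-dsRNA) probe binds NS1A protein, which raises polarization. Disruption of binding read at 50 μM compound and reported as % binding. Run in duplicate; values averaged.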

[3] = system: Nucleic Acid; test: Binding affinity to double strand RNA assessed as compound intercalation to double strand RNA at 50 uM after 1 hr by fluorescence polarization assay; format: nucleic-acid assay; in short: as §1
[4] = Inhibition of Influenza A/Udorn/72/H3N2 full length GST-tagged NS1A/FAM-dsRNA-interaction after 1 hr by fluorescence polarization assay; design: species or system Influenza A virus (A/udorn/1972(H3N2))
In short: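 Dose-dependent version of the FAM-dsRNA/NS1A fluorescence polarization binding assay. The rise in polarization on probe binding to NS1A gives the read-out, and IC50 is taken from the dose-response. Run in duplicate; values averaged.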

[5] = system: Influenza A virus; test: Antiviral activity against Influenza A/Udorn/72 virus infected in MDCK cells assessed as inhibition of viral growth at 30 uM treated 1 hr after infection measured up to 15 hrs by plaque assay relative to control; format: functional, Influenza A virus (A/udorn/1972(H3N2))
In short: (§2)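 MDCK cells infected with influenza A/Udorn/72, either at MOI 5 (single-cycle growth) or at MOI 0.001 (multiple-cycle growth). After 1 h infection, growth medium containing compound diluted in DMSO was added; control received 0.1% DMSO. Virus yield was followed over time as growth curves.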

[6] = system: Influenza A virus; test: Antiviral activity against Influenza A/Udorn/72 virus infected in MDCK cells assessed as reduction of plaque forming unit at 60 uM treated 1 hr after infection measured after 36 hrs by plaque assay; format: functional, organism-based; details: Influenza A virus (A/udorn/1972(H3N2)); in short: as §2

Row | Compound | Activity [1] [%] | inhibition [2] [%] | Activity [3] [%] | other results
1 | O=C(NCc1ccccc1F)c1ccc2nc(-c3ccco3)c(-c3ccco3)nc2c1 | -11.3 | 11.6 | – | –
2 | O=C(NCc1ccc(F)cc1)c1ccc2nc(-c3ccco3)c(-c3ccco3)nc2c1 | – | 49 | 6.3 | –
3 | COc1ccccc1-c1nc2ccccc2nc1-c1ccccc1OC | -6.7 | 5 | – | –
4 | O=[N+]([O-])c1ccc2nc(-c3ccc(O)cc3)c(-c3ccc(O)cc3)nc2c1 | -32 | 19.5 | – | –
5 | O=[N+]([O-])c1ccc2nc(-c3cccc(O)c3)c(-c3cccc(O)c3)nc2c1 | -15.8 | 42.8 | – | –
6 | Oc1ccccc1-c1nc2ccccc2nc1-c1ccccc1O | – | -0.9 | -1 | –
7 | COc1ccc2nc(-c3ccccc3OC)c(-c3ccccc3OC)nc2c1 | -5 | 4.4 | – | –
8 | COc1ccccc1-c1nc2ccc(C(=O)O)cc2nc1-c1ccccc1OC | -2.5 | 2.8 | – | –
9 | COc1ccc(CNC(=O)c2ccc3nc(-c4ccco4)c(-c4ccco4)nc3c2)cc1 | – | 44 | 7.6 | –
10 | COc1ccc(CNC(=O)c2ccc3nc(-c4ccco4)c(-c4ccco4)nc3c2)cc1OC | – | 39.5 | 5.6 | –
11 | c1coc(-c2nc3ccccc3nc2-c2ccco2)c1 | -23.7 | 7.3 | – | –
12 | Oc1ccc(-c2nc3ccc(O)cc3nc2-c2ccc(O)cc2)cc1 | – | 38.8 | 29.5 | –
13 | O=C(O)c1ccc2nc(-c3ccc(O)cc3)c(-c3ccc(O)cc3)nc2c1 | -7.7 | 13.3 | – | –
14 | O=C(O)c1ccc2nc(-c3cccc(O)c3)c(-c3cccc(O)c3)nc2c1 | – | 28.7 | -3.4 | –
15 | COC(=O)c1ccc2nc(-c3ccco3)c(-c3ccco3)nc2c1 | -12.3 | 76 | – | IC50 [4]: 74.8 µM
16 | c1ccc2nc(-c3ccc4c(c3)OCO4)c(-c3ccc4c(c3)OCO4)nc2c1 | – | 1.5 | 7.9 | –
17 | COc1cccc(CNC(=O)c2ccc3nc(-c4ccco4)c(-c4ccco4)nc3c2)c1 | – | 74 | 4.5 | IC50 [4]: 6.2 µM
18 | O=[N+]([O-])c1ccc2nc(-c3ccc4c(c3)OCO4)c(-c3ccc4c(c3)OCO4)nc2c1 | – | 56.6 | 24.4 | –
19 | O=C(O)c1ccc2nc(-c3ccccn3)c(-c3ccccn3)nc2c1 | – | 15.7 | 2.9 | –
20 | COc1cccc(-c2nc3ccc([N+](=O)[O-])cc3nc2-c2cccc(OC)c2)c1 | – | 1.5 | 1.9 | –
21 | c1ccc(-c2nc3ccccc3nc2-c2ccccn2)nc1 | – | -3.1 | 2.3 | –
22 | O=C(NCc1cccs1)c1ccc2nc(-c3ccco3)c(-c3ccco3)nc2c1 | -10.5 | 8.2 | – | –
23 | O=C(O[C@@H]1Cc2c(O)cc(O)cc2O[C@@H]1c1cc(O)c(O)c(O)c1)c1cc(O)c(O)c(O)c1 | – | 89 | – | –
24 | Oc1cccc(-c2nc3ccccc3nc2-c2cccc(O)c2)c1 | -4.8 | 10.9 | – | –

Row | Compound | Activity [1] [%] | inhibition [2] [%] | Activity [3] [%] | other results
25 | COc1ccccc1-c1nc2ccc([N+](=O)[O-])cc2nc1-c1ccccc1OC | -3.7 | 6.7 | – | –
26 | Oc1ccc(-c2nc3ccccc3nc2-c2ccc(O)cc2)cc1 | – | 10.2 | 8.5 | –
27 | COC(=O)c1ccc(CNC(=O)c2ccc3nc(-c4ccco4)c(-c4ccco4)nc3c2)cc1 | – | 47.9 | 8.8 | –
28 | COc1cccc(-c2nc3ccc(C(=O)O)cc3nc2-c2cccc(OC)c2)c1 | -4.4 | 9.1 | – | –
29 | COc1ccccc1CNC(=O)c1ccc2nc(-c3ccco3)c(-c3ccco3)nc2c1 | -17.7 | 29.5 | – | –
30 | COC(=O)CNC(=O)c1ccc2nc(-c3ccco3)c(-c3ccco3)nc2c1 | -27.9 | 26.7 | – | –
31 | COc1cccc(-c2nc3ccc(OC)cc3nc2-c2cccc(OC)c2)c1 | -8.4 | 7.2 | – | –
32 | COc1ccc(-c2nc3ccc(OC)cc3nc2-c2ccc(OC)cc2)cc1 | – | 1.8 | 5.7 | –
33 | O=C(O)c1ccc2nc(-c3ccco3)c(-c3ccco3)nc2c1 | – | 60.9 | 5.8 | –
34 | COc1ccc(-c2nc3ccc(C(=O)O)cc3nc2-c2ccc(OC)cc2)cc1 | -4.8 | 4.5 | – | –
35 | O=C(NCc1cccc(F)c1)c1ccc2nc(-c3ccco3)c(-c3ccco3)nc2c1 | -11.6 | 13.6 | – | –
36 | COc1ccc(-c2nc3ccc([N+](=O)[O-])cc3nc2-c2ccc(OC)cc2)cc1 | – | – | 113 | –
37 | COc1cccc(-c2nc3ccccc3nc2-c2cccc(OC)c2)c1 | -6 | 1.4 | – | –
38 | COc1ccc(-c2nc3ccccc3nc2-c2ccc(OC)cc2)cc1 | – | 0.5 | 1.4 | –
39 | Oc1cccc(-c2nc3ccc(O)cc3nc2-c2cccc(O)c2)c1 | – | 25 | 18.2 | –
40 | O=C(NCc1ccccn1)c1ccc2nc(-c3ccco3)c(-c3ccco3)nc2c1 | -9.6 | 64.7 | – | IC50 [4]: 43.3 µM
41 | O=C(NCc1ccco1)c1ccc2nc(-c3ccco3)c(-c3ccco3)nc2c1 | – | 79.5 | 5.9 | fold change (FC) [5]: 10; IC50 [4]: 3.5 µM; Activity [6]: inactive
42 | O=[N+]([O-])c1ccc2nc(-c3ccco3)c(-c3ccco3)nc2c1 | – | 25.5 | 25.9 | –
43 | O=[N+]([O-])c1ccc2nc(-c3ccccn3)c(-c3ccccn3)nc2c1 | -5.6 | 7.8 | – | –
44 | O=C(O)c1ccc2nc(-c3ccc4c(c3)OCO4)c(-c3ccc4c(c3)OCO4)nc2c1 | -4.8 | 23.2 | – | –
45 | COc1cc(CNC(=O)c2ccc3nc(-c4ccco4)c(-c4ccco4)nc3c2)cc(OC)c1OC | -4.7 | 53.6 | – | –
46 | Oc1ccc2nc(-c3ccccc3O)c(-c3ccccc3O)nc2c1 | – | 10.9 | 0.9 | –
47 | COc1ccc2nc(-c3ccco3)c(-c3ccco3)nc2c1 | – | 54.3 | -3.2 | –
